STAT3 act: IL-6 driven STAT3 reporter potentiators, primary screen, U3A cells, luciferase, luminescence, MLSCN library; actives 0.91% (n = 190,000); IL-6 STAT3-luciferase reporter; 100% = signal with IL-6 EC80 alone; activation (% of control), % at 5.6 µM; AID 871, 2007;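 active means activation above the screen-wide mean of compound activation plus 3 SD, cut at about 130% in these data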
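Material: human U3A cells carrying STAT3-luciferase construct. Measured by: reporter luminescence signal. Timing: compound 1 h, then IL-6 6 h at 37 °C.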
FLuc act counter: FLuc activators, initial screening, artefact control for FLuc-dependent activation tests, biochemical, ATPlite luminescence | 200,000 tested, under 10 active | ATPlite luciferase biochemical, 10 min; 0 = ATP-free wells, 1 = DMSO control | activation factor at 10 µM | Luciferin 4-monooxygenase (Photinus pyralis), P08659;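 active means luciferase activation factor, scaled between plate controls, of at least 2 with compound at 10 µM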
Target sequence (P08659 whole entry, looked up): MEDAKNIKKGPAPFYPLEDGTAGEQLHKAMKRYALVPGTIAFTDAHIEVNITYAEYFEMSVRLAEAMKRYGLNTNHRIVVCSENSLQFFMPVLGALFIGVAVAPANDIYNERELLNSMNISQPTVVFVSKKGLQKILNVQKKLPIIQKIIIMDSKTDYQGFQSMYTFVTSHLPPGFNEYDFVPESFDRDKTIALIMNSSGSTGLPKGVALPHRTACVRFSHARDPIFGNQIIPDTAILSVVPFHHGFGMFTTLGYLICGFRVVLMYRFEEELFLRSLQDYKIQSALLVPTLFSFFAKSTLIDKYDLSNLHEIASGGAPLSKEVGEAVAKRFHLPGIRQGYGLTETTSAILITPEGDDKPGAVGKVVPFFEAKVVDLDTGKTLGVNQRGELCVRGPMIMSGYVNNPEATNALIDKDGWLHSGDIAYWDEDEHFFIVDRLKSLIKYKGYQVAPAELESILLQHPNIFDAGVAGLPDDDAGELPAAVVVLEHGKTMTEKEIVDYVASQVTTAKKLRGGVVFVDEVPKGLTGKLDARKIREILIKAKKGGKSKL
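System: Luciferase/luciferin detection reagent, cell-free biochemical luciferase assay | Medium: PBS buffer for ATP | Dosing: Test compounds dosed from 2 mM stocks in 100% DMSO | Timing: 10 min at ambient temperature | Signal: Luminescence measurement of luciferase light output | Evaluation: Luciferase activation, seen as luminescence increase over controls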
STAT1 blocker: STAT1 signaling inhibitors, primary screen, cell-based, HTS, luciferase reporter; NIH 3T3 STAT1-luciferase reporter, IFN-gamma, luminescence; inhibition, % at 5.5 µM; actives 0.35% (n = 200,000);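 active means inhibition above a set limit, the mean inhibition across all tested compounds plus 3 SD, cut at about 34% in these data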
STAT1 activator: STAT1 signaling activators, primary screen, cell-based, HTS, luciferase reporter; activation (% of control), % at 5.5 µM; NIH 3T3 STAT1-luciferase reporter, IFN-gamma, luminescence; 100% = IFN-gamma alone, no compound; actives 2.6% (n = 200,000);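 active means activation above the screen-wide mean activation plus 3 SD, cut at about 130% in these data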
FLuc inh counter: firefly luciferase enzyme inhibitors, primary screen, artefact control for luciferase-based inhibitor screens, biochemical, luminescence, ATPLite; Luciferin 4-monooxygenase (Photinus pyralis), P08659; 10 min; inhibition, % at 10 µM; actives 1.5% (n = 200,000);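 active means inhibition above about 50% when tested at 10 µM, limit read from the data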
STAT3 inh: IL-6 driven STAT3 reporter inhibitors, primary screen, U3A cells, luciferase, luminescence, MLSCN library. IL-6 STAT3-luciferase reporter; host cell line lacks STAT1. inhibition, % at 5.5 µM. actives 0.89% (n = 190,000). AID 862, 2007;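 active means inhibition above the mean inhibition across all screened compounds plus 3 SD, cut at about 44% in these data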
STAT1 act conf: STAT1 signaling activators, confirmation, cell-based, HTS, luciferase reporter | activation (% of control), % at 5.7 µM | AID 1262, 2008 | actives 97% (n = 1,200) | NIH 3T3 STAT1-luciferase reporter, IFN-gamma potentiation, luminescence; 100% = IFN-gamma EC80 alone, no compound | shares compounds with STAT1 activator;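 active means activation above a set limit carried over from the earlier primary STAT1 screen, cut at about 140% in these data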
NFkB act: NF-kB reporter activators, TNF-alpha stimulated, counter-screen for STAT1 activator project, cell-based, HEK293T, luciferase luminescence. shares compounds with STAT1 activator. 100% = TNF-alpha with vehicle only. activation (% of control), % at 5.7 µM. actives 43% (n = 1,200). AID 1306, 2008;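 active means activation above the mean of solvent-only control wells plus 3 SD, set per campaign, cut at about 130% in these data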;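 further: TNF-alpha given at a submaximal dose yielding about 80% of full reporter signal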
STAT3 act STAT1c: STAT3 reporter activation by STAT1 hits, confirmation, counter-screen for STAT1 activator project, U3A cells, luciferase, luminescence; shares compounds with STAT1 activator; IL-6; cells lack STAT1; 100 = IL-6 alone, no compound effect; activation (% of control), % at 5.7 µM; actives 46% (n = 1,200); AID 1316, 2008;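 active means activation above the solvent-only control well mean plus 3 SD, set per plate batch, cut at about 110% in these data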;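 further: higher means more STAT3 reporter activation so hits are non-selective activators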
Hits are given with their value; - = inactive; . = no result given. A selection: hits, their analogues and other compounds. The true share with any hit is near 4.9%.

SMILES	STAT3 act	FLuc act counter	STAT1 blocker	STAT1 activator	FLuc inh counter	STAT3 inh	STAT1 act conf	NFkB act	STAT3 act STAT1c
CNC(=O)c1cc(C(=O)c2c(Cl)cccc2Cl)c[nH]1	-	-	-	-	-	-	.	.	.
Cc1c(-c2nc(N)nc(Nc3ccccc3)n2)oc2ccccc12	-	-	-	164.4	-	-	210.9	147.7	-
COc1ccc2c(C)nc(Nc3nc(C)c(C)c(=O)[nH]3)nc2c1	-	-	-	200	-	-	174	-	111
Cc1ccccc1N=C/C=C1/C=C(c2ccccc2)OC(C)(C)O1	-	-	-	-	-	-	.	.	.
O=C1CNC(=S)N1c1nc(-c2ccccc2)cs1	-	-	-	154	-	-	188	-	115
Nc1cc(-c2cccc(Br)c2)nn1Cc1ccccc1	-	-	-	-	-	-	.	.	.
C/C(=N/NC(=O)c1ccc(C)nc1)c1ccc2c(c1)CCCC2	-	-	-	-	-	-	.	.	.
O=C(Nc1cccc(-c2nc3ccccc3s2)c1)c1ccc2c(c1)OCO2	-	-	-	-	-	-	.	.	.
O=C(Cc1ccccc1)N1CCCC(c2nc(-c3ccc(S(=O)(=O)N4CCCC4)cc3)no2)C1 (stereo not given)	-	-	-	-	-	-	.	.	.
N#CCC(=O)Nc1nc(-c2ccc3c(c2)OCCO3)cs1	-	-	-	165.4	-	-	169.2	-	113.2
COc1ccc(-c2csc(N3C(=O)CNC3=S)n2)cc1	-	-	-	179	-	-	260	-	-
O=C(N/N=C/c1ccc(Cl)cc1Cl)c1cccc(F)c1	-	-	-	160	-	-	212	142	-
O=C(C1CC1)N1CCC(c2nc(-c3ccc(S(=O)(=O)N4CCCC4)cc3)no2)CC1	-	-	-	-	-	-	.	.	.
CC(C)CC(NC(N)=O)C(=O)OCC(=O)Nc1ccc(OC(F)F)cc1 (stereo not given)	-	-	-	-	-	-	.	.	.
Cc1[nH]c2ccc(F)cc2c1CCN(Cc1cccnc1)C(=S)Nc1cccc(F)c1	-	-	-	-	-	-	.	.	.
c1ccc(N2CCN(c3ncnc4sc5c(c34)CCC5)CC2)cc1	-	-	-	-	-	-	.	.	.
CCCOC(=O)c1c(NC(=O)CCCn2nc([N+](=O)[O-])cc2C)sc(C(=O)OC)c1C	-	-	-	-	-	-	.	.	.
Cc1ccc(C(=O)Cn2nnc3ccccc32)cc1	-	-	-	-	-	-	.	.	.
Cc1ccsc1/C=N\NC(=O)c1cc(C(C)(C)C)[nH]n1	-	-	-	156.0	-	-	171.3	-	117.5
O=c1/c(=C/c2ccccn2)sc2nc3ccccc3n12	-	-	-	184	76	-	289	138	158
CN1/C(=C\C(=O)c2cccs2)Sc2ccccc21	-	-	-	169	82	-	222	-	161
CCc1ccc(Nc2nnc(SC3CCOC3=O)s2)cc1 (stereo not given)	-	-	-	-	-	-	.	.	.
COc1ccc(/C(C)=N/Nc2ccc(C(=O)O)cc2)cc1OC	-	-	-	156.6	-	-	189.8	-	119.2
N/C(=N\OC(=O)COc1ccccc1Cl)c1ccccn1	-	-	-	178	-	-	207	139	116
